Data taken from ChEMBL document CHEMBL4334458, “Design, synthesis and antibacterial evaluation of novel 15-membered 11a-azahomoclarithromycin derivatives with the 1, 2, 3-triazole side chain” (Eur J Med Chem, 2019).
Values after ≈ are worked out from the molar mass of the structure shown.

Key:
Assay type in all cases: functional
Staphylococcus aureus [1] = assay: Antibacterial activity against erythromycin-susceptible Staphylococcus aureus ATCC 25923 incubated for 24 hrs by broth dilution method; conditions: ATCC 25923, 24 h
Procedure, shortened: (§1)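 CLSI broth microdilution in cation-adjusted Mueller-Hinton broth. Twofold dilutions spanned 0.25–128 or 0.5–256 µg/mL, with CAM and AZM as controls. Log-phase bacteria were added and incubated 24 h at 37 °C. MIC was read by turbidity as the concentration of the last clear well.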

Streptococcus pyogenes [2] = assay: Antibacterial activity against erythromycin-susceptible Streptococcus pyogenes 1 clinical isolate incubated for 24 hrs by broth dilution method; procedure, shortened: as §1
Escherichia coli = assay: Antibacterial activity against penicillin-susceptible Escherichia coli ATCC 25922 incubated for 24 hrs by broth dilution method; conditions: ATCC 25922, 24 h; procedure, shortened: as §1
Pseudomonas aeruginosa = assay: Antibacterial activity against penicillin-susceptible Pseudomonas aeruginosa ATCC 27853 incubated for 24 hrs by broth dilution method; conditions: ATCC 27853, 24 h; procedure, shortened: as §1
Bacillus subtilis = assay: Antibacterial activity against penicillin-susceptible Bacillus subtilis ATCC 9372 incubated for 24 hrs by broth dilution method; conditions: ATCC 9372, 24 h; procedure, shortened: as §1
Staphylococcus aureus [3] = assay: Antibacterial activity against penicillin-resistant Staphylococcus aureus ATCC 31007 incubated for 24 hrs by broth dilution method; conditions: ATCC 31007, 24 h
Staphylococcus aureus [4] = assay: Antibacterial activity against methicillin-resistant Staphylococcus aureus ATCC 43300 incubated for 24 hrs by broth dilution method; conditions: ATCC 43300, 24 h
Streptococcus pneumoniae [5] = assay: Antibacterial activity against erythromycin-resistant Streptococcus pneumoniae B1 expressing the ermB incubated for 24 hrs by broth dilution method
Streptococcus pneumoniae [6] = assay: Antibacterial activity against erythromycin-resistant Streptococcus pneumoniae AB11 expressing the ermB and mefA incubated for 24 hrs by broth dilution method
Streptococcus pyogenes [7] = assay: Antibacterial activity against erythromycin-resistant Streptococcus pyogenes 2 clinical isolate incubated for 24 hrs by broth dilution method

Compound	MIC (Staphylococcus aureus [1]) [µg/mL]	MIC (Streptococcus pyogenes [2]) [µg/mL]	MIC (Escherichia coli) [µg/mL]	MIC (Pseudomonas aeruginosa) [µg/mL]	MIC (Bacillus subtilis) [µg/mL]	MIC (Staphylococcus aureus [3]) [µg/mL]	MIC (Staphylococcus aureus [4]) [µg/mL]	MIC (Streptococcus pneumoniae [5]) [µg/mL]	MIC (Streptococcus pneumoniae [6]) [µg/mL]	MIC (Streptococcus pyogenes [7]) [µg/mL]
CO[C@]1(C)C[C@@H](C)[C@H](O)[C@H](C)CN(C)C[C@@H](COCc2cn(-c3ccccn3)nn2)OC(=O)[C@H](C)[C@@H](O[C@H]2C[C@@](C)(OC)[C@@H](O)[C@H](C)O2)[C@H](C)[C@H]1O[C@@H]1O[C@H](C)C[C@H](N(C)C)[C@H]1O	2 (≈ 2.24 µM)	2 (≈ 2.24 µM)	128 (≈ 143 µM)	128 (≈ 143 µM)	0.5 (≈ 0.56 µM)	> 256	> 256	> 256	128 (≈ 143 µM)	128 (≈ 143 µM)
CO[C@]1(C)C[C@@H](C)[C@H](O)[C@H](C)CN(C)C[C@@H](COCc2cn(-c3ccc(SC)cc3)nn2)OC(=O)[C@H](C)[C@@H](O[C@H]2C[C@@](C)(OC)[C@@H](O)[C@H](C)O2)[C@H](C)[C@H]1O[C@@H]1O[C@H](C)C[C@H](N(C)C)[C@H]1O	4 (≈ 4.26 µM)	4 (≈ 4.26 µM)	128 (≈ 136 µM)	128 (≈ 136 µM)	2 (≈ 2.13 µM)	128 (≈ 136 µM)	64 (≈ 68.2 µM)	64 (≈ 68.2 µM)	32 (≈ 34.1 µM)	32 (≈ 34.1 µM)
CO[C@]1(C)C[C@@H](C)[C@H](O)[C@H](C)CN(C)C[C@@H](Cn2cc(-c3ccccn3)nn2)OC(=O)[C@H](C)[C@@H](O[C@H]2C[C@@](C)(OC)[C@@H](O)[C@H](C)O2)[C@H](C)[C@H]1O[C@@H]1O[C@H](C)C[C@H](N(C)C)[C@H]1O	2 (≈ 2.32 µM)	1 (≈ 1.16 µM)	128 (≈ 148 µM)	64 (≈ 74.2 µM)	4 (≈ 4.63 µM)	> 256	> 256	128 (≈ 148 µM)	128 (≈ 148 µM)	128 (≈ 148 µM)
COc1ccc(-c2cn(C[C@H]3COC(=O)[C@H](C)[C@@H](O[C@H]4C[C@@](C)(OC)[C@@H](O)[C@H](C)O4)[C@H](C)[C@@H](O[C@@H]4O[C@H](C)C[C@H](N(C)C)[C@H]4O)[C@](C)(OC)C[C@@H](C)[C@H](O)[C@H](C)CN3C)nn2)cc1	64 (≈ 71.7 µM)	4 (≈ 4.48 µM)	> 128	> 128	32 (≈ 35.9 µM)	256 (≈ 287 µM)	256 (≈ 287 µM)	256 (≈ 287 µM)	64 (≈ 71.7 µM)	256 (≈ 287 µM)
CO[C@]1(C)C[C@@H](C)[C@H](O)[C@H](C)CN(C)C[C@@H](Cn2cc(-c3ccc(F)cc3)nn2)OC(=O)[C@H](C)[C@@H](O[C@H]2C[C@@](C)(OC)[C@@H](O)[C@H](C)O2)[C@H](C)[C@H]1O[C@@H]1O[C@H](C)C[C@H](N(C)C)[C@H]1O	0.5 (≈ 0.568 µM)	0.25 (≈ 0.284 µM)	32 (≈ 36.4 µM)	32 (≈ 36.4 µM)	0.5 (≈ 0.568 µM)	128 (≈ 145 µM)	128 (≈ 145 µM)	64 (≈ 72.7 µM)	16 (≈ 18.2 µM)	64 (≈ 72.7 µM)
CO[C@]1(C)C[C@@H](C)[C@H](O)[C@H](C)CN(C)[C@@H](Cn2cc(-c3ccc(Cl)cc3)nn2)COC(=O)[C@H](C)[C@@H](O[C@H]2C[C@@](C)(OC)[C@@H](O)[C@H](C)O2)[C@H](C)[C@H]1O[C@@H]1O[C@H](C)C[C@H](N(C)C)[C@H]1O	32 (≈ 35.7 µM)	16 (≈ 17.8 µM)	> 128	> 128	16 (≈ 17.8 µM)	128 (≈ 143 µM)	64 (≈ 71.4 µM)	256 (≈ 286 µM)	128 (≈ 143 µM)	64 (≈ 71.4 µM)
CO[C@]1(C)C[C@@H](C)[C@H](O)[C@H](C)CN(C)[C@H](Cn2cc(-c3ccc(F)cc3)nn2)COC(=O)[C@H](C)[C@@H](O[C@H]2C[C@@](C)(OC)[C@@H](O)[C@H](C)O2)[C@H](C)[C@H]1O[C@@H]1O[C@H](C)C[C@H](N(C)C)[C@H]1O	16 (≈ 18.2 µM)	16 (≈ 18.2 µM)	> 128	128 (≈ 145 µM)	16 (≈ 18.2 µM)	128 (≈ 145 µM)	256 (≈ 291 µM)	128 (≈ 145 µM)	128 (≈ 145 µM)	128 (≈ 145 µM)
COc1ccc(-c2cn(C[C@@H]3COC(=O)[C@H](C)[C@@H](O[C@H]4C[C@@](C)(OC)[C@@H](O)[C@H](C)O4)[C@H](C)[C@@H](O[C@@H]4O[C@H](C)C[C@H](N(C)C)[C@H]4O)[C@](C)(OC)C[C@@H](C)[C@H](O)[C@H](C)CN3C)nn2)cc1	64 (≈ 71.7 µM)	4 (≈ 4.48 µM)	> 128	> 128	32 (≈ 35.9 µM)	32 (≈ 35.9 µM)	128 (≈ 143 µM)	128 (≈ 143 µM)	128 (≈ 143 µM)	128 (≈ 143 µM)
CO[C@]1(C)C[C@@H](C)[C@H](O)[C@H](C)CN(C)C[C@@H](COCc2cn(-c3ccc(C)cc3)nn2)OC(=O)[C@H](C)[C@@H](O[C@H]2C[C@@](C)(OC)[C@@H](O)[C@H](C)O2)[C@H](C)[C@H]1O[C@@H]1O[C@H](C)C[C@H](N(C)C)[C@H]1O	4 (≈ 4.41 µM)	4 (≈ 4.41 µM)	128 (≈ 141 µM)	128 (≈ 141 µM)	2 (≈ 2.21 µM)	256 (≈ 283 µM)	128 (≈ 141 µM)	128 (≈ 141 µM)	64 (≈ 70.6 µM)	32 (≈ 35.3 µM)
CO[C@]1(C)C[C@@H](C)[C@H](O)[C@H](C)CN(C)C[C@H](Cn2cc(-c3ccc(F)cc3)nn2)OC(=O)[C@H](C)[C@@H](O[C@H]2C[C@@](C)(OC)[C@@H](O)[C@H](C)O2)[C@H](C)[C@H]1O[C@@H]1O[C@H](C)C[C@H](N(C)C)[C@H]1O	2 (≈ 2.27 µM)	0.25 (≈ 0.284 µM)	32 (≈ 36.4 µM)	64 (≈ 72.7 µM)	2 (≈ 2.27 µM)	256 (≈ 291 µM)	256 (≈ 291 µM)	256 (≈ 291 µM)	256 (≈ 291 µM)	64 (≈ 72.7 µM)
CO[C@]1(C)C[C@@H](C)[C@H](O)[C@H](C)CN(C)[C@H](Cn2cc(-c3ccccc3)nn2)COC(=O)[C@H](C)[C@@H](O[C@H]2C[C@@](C)(OC)[C@@H](O)[C@H](C)O2)[C@H](C)[C@H]1O[C@@H]1O[C@H](C)C[C@H](N(C)C)[C@H]1O	8 (≈ 9.28 µM)	8 (≈ 9.28 µM)	64 (≈ 74.2 µM)	64 (≈ 74.2 µM)	16 (≈ 18.6 µM)	128 (≈ 148 µM)	256 (≈ 297 µM)	256 (≈ 297 µM)	256 (≈ 297 µM)	128 (≈ 148 µM)
COc1ccc(-n2cc(COC[C@@H]3CN(C)C[C@@H](C)[C@@H](O)[C@H](C)C[C@@](C)(OC)[C@H](O[C@@H]4O[C@H](C)C[C@H](N(C)C)[C@H]4O)[C@@H](C)[C@H](O[C@H]4C[C@@](C)(OC)[C@@H](O)[C@H](C)O4)[C@@H](C)C(=O)O3)nn2)cc1	8 (≈ 8.68 µM)	4 (≈ 4.34 µM)	128 (≈ 139 µM)	128 (≈ 139 µM)	2 (≈ 2.17 µM)	256 (≈ 278 µM)	256 (≈ 278 µM)	256 (≈ 278 µM)	128 (≈ 139 µM)	128 (≈ 139 µM)
CO[C@]1(C)C[C@@H](C)[C@H](O)[C@H](C)CN(C)C[C@H](COCc2cn(-c3ccc(C)cc3)nn2)OC(=O)[C@H](C)[C@@H](O[C@H]2C[C@@](C)(OC)[C@@H](O)[C@H](C)O2)[C@H](C)[C@H]1O[C@@H]1O[C@H](C)C[C@H](N(C)C)[C@H]1O	0.5 (≈ 0.552 µM)	1 (≈ 1.1 µM)	64 (≈ 70.6 µM)	16 (≈ 17.7 µM)	≤ 0.25	256 (≈ 283 µM)	256 (≈ 283 µM)	256 (≈ 283 µM)	64 (≈ 70.6 µM)	64 (≈ 70.6 µM)
CCCCc1ccc(-c2cn(C[C@H]3CN(C)C[C@@H](C)[C@@H](O)[C@H](C)C[C@@](C)(OC)[C@H](O[C@@H]4O[C@H](C)C[C@H](N(C)C)[C@H]4O)[C@@H](C)[C@H](O[C@H]4C[C@@](C)(OC)[C@@H](O)[C@H](C)O4)[C@@H](C)C(=O)O3)nn2)cc1	1 (≈ 1.09 µM)	0.06 (≈ 0.0653 µM)	128 (≈ 139 µM)	64 (≈ 69.7 µM)	1 (≈ 1.09 µM)	32 (≈ 34.8 µM)	16 (≈ 17.4 µM)	16 (≈ 17.4 µM)	32 (≈ 34.8 µM)	16 (≈ 17.4 µM)
